Bioassay records: PubChem BioAssay, several laboratories
CFTR F508del cor = F508del CFTR correction, initial screen, CFBE line, single point; CFBE cells, YFP halide quenching; stimulated with forskolin plus potentiator P3; % fluorescence drop versus neutral controls; activity (quench increase), % at 7.58 µM; hit rate 0.36% among 350,000; AID 720511, 2013;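 active = mean added fluorescence quench of at least 8% versus neutral control, with both replicates also reaching 8%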;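 note: cells transiently co-express mutant CFTR-F508del with the halide-sensitive YFP; corrector assay measuring rescue of mutant channel to the surface after 24 h compound exposure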
SMARCA2 activ = SMARCA2 (BRM) function activators, primary screen, cell-based, luminescence, high throughput; activation, % at 9.1 µM; hit rate 1% among 370,000; MG213 cells, MMTV-luciferase reporter, dexamethasone, overnight; in the data active = activation above about 7.8%
MC4R barr agon = MC4R agonists recruiting beta-arrestin, primary screen, cell-based, luminescence, agonist arm of biased-ligand search; U2OS MC4R beta-arrestin complementation; percent of melanotan II response, DMSO zero; activation, % at 8.9 µM; hit rate 0.98% among 360,000; AID 540308, 2011; Melanocortin receptor 4 (Homo sapiens), P32245;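 active = activation above a per-plate cutoff, the mean activation of sample wells on that plate plus 3 SD, cut at about 8% in these data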
Target sequence (P32245 whole entry, looked up): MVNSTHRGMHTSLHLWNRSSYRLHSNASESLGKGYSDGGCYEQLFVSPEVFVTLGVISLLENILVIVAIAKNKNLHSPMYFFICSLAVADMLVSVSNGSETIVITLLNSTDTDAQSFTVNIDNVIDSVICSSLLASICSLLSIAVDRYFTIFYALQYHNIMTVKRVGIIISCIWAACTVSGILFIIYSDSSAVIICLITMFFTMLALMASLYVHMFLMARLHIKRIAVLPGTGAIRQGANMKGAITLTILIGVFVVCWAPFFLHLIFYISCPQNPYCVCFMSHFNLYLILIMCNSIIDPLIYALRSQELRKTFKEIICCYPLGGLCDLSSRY
MC4R antag cAMP = MC4R antagonists of cAMP signaling, primary screen, cell-based, TR-FRET, antagonist arm of biased-ligand search. inhibition, % at 6.5 µM. Melanocortin receptor 4 (Homo sapiens), P32245. hit rate 0.48% among 360,000. MC4R-expressing cells, MTII-stimulated cAMP, LANCE TR-FRET. AID 540295, 2011;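 active = inhibition above its plate's cutoff, the mean of tested wells on that plate plus 3 SD, cut at about 29% in these data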
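Material: human MC4R-expressing U2OS cells. Probe or stimulus: Melanotan II challenge. Dosing: 6.5 µM single dose. Times: 30-min compound, 1-h challenge, 1-h detection, room temperature. Technique: TR-FRET with Eu-cAMP and labeled anti-cAMP, 671 nm. Replication: singlicate.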
Large screens that a line does not name were inactive; ! = a repeat was not active. Rows were chosen to be rich in hits. Some 2.1% of all compounds tested hit in one or more screens of this group.

Cc1ccc2nc(-c3ccc(NC(=O)COC(=O)c4ccc([N+](=O)[O-])o4)cc3)sc2c1	none
CCn1c(SCC(=O)c2ccc3c(c2)Cc2ccccc2-3)nnc1-c1ccc(N)cc1	MC4R barr agon 11 (no result: CFTR F508del cor)
CC(=O)OCC(=O)NCCCOc1cccc(CN2CCCCC2)c1	CFTR F508del cor 8.3
COc1ccc(C(C#N)CC(=O)c2ccc3c(c2)OCO3)cc1OC (configuration not stated)	CFTR F508del cor 14
C=C(C)COc1ccc(-c2n[nH]c(C)c2-c2ccc(OC)cc2)c(O)c1	MC4R barr agon 9.6 (no result: CFTR F508del cor)
CCOC(=O)c1oc2ccccc2c1NC(=O)c1ccc2c(c1)OCO2	MC4R barr agon 9.4 (no result: CFTR F508del cor)
CCCNC(=O)C[C@@H]1C[C@H]2c3cc(NC(=O)C4CCC4)ccc3O[C@H]2[C@H](CO)O1	none (no result: SMARCA2 activ, MC4R barr agon, MC4R antag cAMP)
CC(=O)c1cccc(NC(=O)CSc2nnc(-c3ccc(S(=O)(=O)N4CCCC4)cc3)o2)c1	none (no result: CFTR F508del cor)
CCOc1ccc(C)cc1S(=O)(=O)n1cnc2ccccc21	CFTR F508del cor 9.9
CCOC(=O)N1CCC(=NNC(=O)c2ccccc2F)CC1	SMARCA2 activ 11 (no result: CFTR F508del cor)
CCOc1ccc(-c2nnc3ccc(SCC(=O)N4CCCCC4)nn23)cc1	none
CCn1c(SC(C)C(=O)NCC2CCCO2)nc2ccccc21 (configuration not stated)	CFTR F508del cor 15
c1ccc(CCNc2ccnc3cc4ccccc4cc23)cc1	MC4R barr agon 17
C/C(=N\NC(=O)c1c(Cl)c(C)nn1C)c1ccc(NC(=O)C2CCC2)cc1	CFTR F508del cor 10.9
COc1ccccc1N=C1NC(=O)/C(=C/c2ccc(N(C)C)cc2)S1	CFTR F508del cor 15
CN(C)CCNC(=O)c1ccccc1	none (no result: CFTR F508del cor)
COc1ccccc1-c1cnc2c(c1)C(=O)N([C@H](C)CO)C[C@@H](C)[C@@H](CN(C)Cc1ccc(F)cc1)O2	none (no result: SMARCA2 activ, MC4R barr agon, MC4R antag cAMP)
CC(=O)O[C@H]1C(=O)[C@@]2(C)[C@H]([C@H](OC(=O)c3ccccc3)[C@]3(O)C[C@H](OC(=O)[C@H](O)[C@@H](NC(=O)c4ccccc4)c4ccccc4)C(C)=C1C3(C)C)[C@]1(OC(C)=O)CO[C@@H]1C[C@@H]2O	none
COCCNC(=O)C1CCCN(C(=O)c2cc(-c3cccs3)oc2C)CC1 (configuration not stated)	CFTR F508del cor 13
O=C1CC(c2ccccc2F)c2cc3c(cc2N1)CCC3 (configuration not stated)	none (no result: CFTR F508del cor)
C[C@@H]1CCCCO[C@H](CN(C)C(=O)Nc2ccccc2)[C@@H](C)CN([C@@H](C)CO)C(=O)c2cc(NC(=O)CCCN(C)C)ccc2O1	none (no result: SMARCA2 activ, MC4R barr agon, MC4R antag cAMP)
Cc1ccc(NC(=O)COC(=O)c2ccco2)cc1	none
COc1ccc(-n2c(CN3CCN(C)CC3)nc3ccc([N+](=O)[O-])cc3c2=O)c(OC)c1	none
Cc1ccc(NC(=O)c2ccc(Cl)c(S(=O)(=O)Nc3c(C)n(C)n(-c4ccccc4)c3=O)c2)cc1Cl	CFTR F508del cor 12
CC(=O)c1c(C)oc2c1C(=O)c1ccccc1C2=O	none (no result: CFTR F508del cor)
Cc1cccc(S(=O)(=O)N2CC[C@@H]3[C@H](CO)Nc4ccc(C5=CCCCC5)cc4[C@@H]32)c1	none (no result: SMARCA2 activ, MC4R barr agon, MC4R antag cAMP)
C[C@@H]1CCCCO[C@@H](CN(C)CC2CC2)[C@@H](C)CN([C@H](C)CO)C(=O)c2cc(NS(=O)(=O)c3ccccc3)ccc2O1	none (no result: SMARCA2 activ, MC4R barr agon, MC4R antag cAMP)
Nc1[nH]c(C(=O)c2ccccc2)c(-c2ccccc2C(F)(F)F)c1C(=O)NCCc1c[nH]c2ccccc12	CFTR F508del cor 9.8 (no result: MC4R barr agon, MC4R antag cAMP)
COc1ccc(O)c(-c2nc(N)nc(N)n2)c1	none
Clc1ccccc1C1CC(c2ccccc2)=Nc2ccccc2N1 (configuration not stated)	none
C[C@H](O)C#Cc1cnc2c(c1)C(=O)N([C@H](C)CO)C[C@H](C)[C@@H](CN(C)Cc1cncnc1)O2	none (no result: SMARCA2 activ, MC4R barr agon, MC4R antag cAMP)
Cc1ccc(S(=O)(=O)N2CCOCC2)cc1NC(=O)CSc1nnc(COc2ccccc2F)n1N	CFTR F508del cor 28
COCCNC(=O)/C(C#N)=C/c1ccc(O)c([N+](=O)[O-])c1	none
CCOc1ccc(C(=O)NCc2cccs2)cc1	SMARCA2 activ 7.9 (no result: CFTR F508del cor)
COC(=O)c1ccc(C(=O)NC2CCCc3c2cnn3-c2ccc(C)c(C)c2)cc1 (configuration not stated)	CFTR F508del cor 10.4
CC(=O)O[C@H]1C(=O)[C@@]2(C)[C@H]([C@H](OC(=O)c3ccccc3)[C@]3(O)C[C@H](OC(=O)[C@H](O)C(NC(=O)c4ccccc4)c4ccccc4)C(C)=C1C3(C)C)[C@]1(OC(C)=O)CO[C@@H]1C[C@@H]2O (some centres not stated)	CFTR F508del cor 10.6
COc1ccc(/C=C/C(=O)NCc2cn(C)nc2C)cc1COc1ccc(Br)cc1	MC4R barr agon 9.1 (no result: CFTR F508del cor)
Cc1ccc(NC(=O)C(Cc2ccccc2)NC(=O)OCc2ccccc2)cc1C (configuration not stated)	MC4R barr agon 8.8
CC(=O)Oc1ccc(C(c2ccc(OC(C)=O)cc2)c2ccccn2)cc1	MC4R barr agon 75.1
CCCc1cc(=O)c2ccc(OCC(C)=O)cc2o1	none
CCOc1ccc(/C=C/C(=O)Nc2ccccc2C(F)(F)F)cc1	MC4R barr agon 8.8 (no result: CFTR F508del cor)
Cc1ccc(-c2nnc(SCC(=O)Nc3ccc(S(=O)(=O)N4CCCCCC4)cc3)o2)cc1	MC4R barr agon 9.3 (no result: CFTR F508del cor)
COc1cc(NC(=O)c2ccc(N)nc2)cc(C(=O)Nc2cccc(C(F)(F)F)c2)c1	SMARCA2 activ 7.9!
CC(C)CN(CCCNC(=O)CN1C(=O)CSc2ccc(S(=O)(=O)N3CCOCC3)cc21)CC(C)C	CFTR F508del cor 10.3
C[C@@H]1CN([C@H](C)CO)S(=O)(=O)c2ccc(C3=CCCC3)cc2O[C@H]1CN(C)C(=O)c1ccc(F)cc1	none (no result: SMARCA2 activ, MC4R barr agon, MC4R antag cAMP)
C[C@@H]1CN([C@@H](C)CO)C(=O)c2cccc(NC(=O)C3CC3)c2O[C@H]1CN(C)Cc1ccc2c(c1)OCO2	none (no result: SMARCA2 activ, MC4R barr agon, MC4R antag cAMP)
Cc1ccc(S(=O)(=O)N2CCC(C(=O)OCC(=O)N3CCc4ccccc43)CC2)cc1	none (no result: CFTR F508del cor)
COc1ccc(/C=C/C(=O)Nc2ccccc2C(F)(F)F)cc1	none (no result: CFTR F508del cor)
CNC[C@@H](Cc1ccccc1)NC[C@@H](CC1CCCCC1)NCCCc1ccccc1	MC4R barr agon 11.5
C[C@H]1CN([C@@H](C)CO)C(=O)c2ccccc2-c2ccccc2CO[C@H]1CN(C)S(=O)(=O)c1cccc(F)c1	none (no result: SMARCA2 activ, MC4R barr agon, MC4R antag cAMP)
CCC(=O)N1[C@H](CO)[C@@H](c2ccc(-c3ccccc3)cc2)[C@@H]1CN(C)C(C)=O	none (no result: SMARCA2 activ, MC4R barr agon, MC4R antag cAMP)
CCC(=O)N1CC(=O)N2[C@H](C1)[C@@H](c1ccc(C#Cc3cccc(OC)c3)cc1)[C@@H]2CO	none (no result: SMARCA2 activ, MC4R barr agon, MC4R antag cAMP)
Cc1cc2c(cc1C)C(c1ccccc1OC(C)C)CC(=O)N2 (configuration not stated)	CFTR F508del cor 12.3
NS(=O)(=O)c1ccc(-n2nc(C(=O)O)cc2-c2ccc(Cl)cc2)cc1	none
CC1=Nc2cc(C(=O)NCC3CCCO3)ccc2Sc2ccc(C)cc21 (configuration not stated)	CFTR F508del cor 10
CC(=O)NS(=O)(=O)c1ccc(NC(=O)CSc2ccc(Cl)cc2)cc1	CFTR F508del cor 9.6 (no result: MC4R barr agon, MC4R antag cAMP)
O=C1OCC2=C1C(c1ccc3c(c1)OCO3)c1cc3c(cc1O2)OCO3 (configuration not stated)	CFTR F508del cor 9.8
O=C(NCC[C@H]1CC[C@@H](NC(=O)C2CCCCC2)[C@@H](CO)O1)Nc1ccc(Cl)cc1	none (no result: SMARCA2 activ, MC4R barr agon, MC4R antag cAMP)
COc1ccc(S(=O)(=O)N(C)C[C@@H]2Oc3ccc(NC(=O)Cc4ccccc4)cc3C(=O)N([C@H](C)CO)C[C@@H]2C)cc1	none (no result: SMARCA2 activ, MC4R barr agon, MC4R antag cAMP)
